For assay [1], the system named is Human immunodeficiency virus 1. Description: Reactivation of HIV-1 latent proviruses in Th17 resting memory T cells after PRC2 KD infected with vesicular stomatitis virus G-pseudotyped HIV-1 at 10 nM by FACS analysis. It is filed as functional. The method in brief: (§1)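 Naive CD4+ T cells from healthy-donor PBMCs were activated with CD3/CD28 beads, polarized to Th17, and infected with VSV-G-pseudotyped Nef+ HIV-1 expressing CD8a-d2EGFP. Infected cells were CD8a-selected and made quiescent for 2 weeks in IL-2 (15 IU/ml) plus IL-23 ([…]). Cells were then exposed to compound for 96 h. Nef and pSer175-CDK9 were read by FACS, and viability by propidium iodide.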
(In flow cytometry, cells or beads pass a laser one at a time.)

Assay [2] has as its system Human immunodeficiency virus 1. Description: Reactivation of HIV-1 latent proviruses in Th17 resting memory T cells by measuring pSer175 CDK9 level treated at 10 nM for 96 hrs by FACS analysis (reference value: 1.59%). It is filed as functional.
Assay [3] has as its system Human immunodeficiency virus 1. Description: Reactivation of quiescent HIV-1 infected in human Th17 cells stimulated by IL-15 treated at 100 nM for 72 hrs followed by viral infection replenishment of drug medium every 72 hrs for 26 days by FACS analysis relative to control. It is filed as functional. The method, boiled down:
(§2)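 Th17 cells exposed to inhibitor (100 nM) for 72 h, then infected with HIV-1. Infected cells kept under low-cytokine conditions to enter quiescence, with drug replenished every 72 h. On day 26, cells washed free of drug and induced with CD3/CD28 beads, IL-15 (50 ng/ml) or ConA (5 µg/ml). Nef and pSer175-CDK9 read by FACS; DMSO-pretreated control.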

Assay [4] relates to Human immunodeficiency virus 1. Description: Reactivation of latent proviruses in human Th17 cells infected with HIV-1 assessed as Nef and pSer175-CDK9 levels at 100 nM after 72 hrs by FACS analysis. In kind it is functional. The method, boiled down: as §2
Assay [5] has as its system Human immunodeficiency virus 1. Description: Reactivation of HIV-1 latent proviruses in Th17 resting memory T cells by measuring pSer175 CDK9 level treated at 1 uM for 96 hrs by FACS analysis (reference value: 1.59%). It is filed as functional. The method in brief:
as §1

For assay [6], the system named is Human immunodeficiency virus 1. Description: Reactivation of HIV-1 latent proviruses in Th17 resting memory T cells by measuring pSer175 CDK9 level treated at 100 nM for 96 hrs by FACS analysis (reference value: 1.59%). It is filed as functional. The method in brief:
as §1

Assay [7] has as its system Human immunodeficiency virus 1. Description: Antiviral activity against HIV-1 in human Jurkat T cells assessed as reduction GFP positive cells at 1 uM for 18 hrs. It is filed as functional, organism-based. The method, boiled down:
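Jurkat E6 cells pretreated overnight with inhibitor (5 µM; DZNep 5 or 10 µM; phenelzine 250 µM), washed twice with PBS, then spinoculated with VSV-G-pseudotyped HIV-1 (d2EGFP-Nef). Three days later, silent proviruses induced with 1 µM SAHA for 18 h. d2EGFP measured by FACS. Relative silencing is the % silent virus (SAHA-stimulated minus untreated GFP+), divided by scrambled/untreated control. Two independent experiments, SEM.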

In assay [8] the test system is Human immunodeficiency virus 1. Description: Reactivation of HIV-1 infected in human Jurkat cells at 1 uM measured after 7 days by FACS analysis relative to control. In kind it is functional. Particulars: time 7 day. The method in brief:
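E4 Jurkat cells carrying latent d2EGFP HIV-1, infected with shRNA or CRISPR-Cas9 lentivirus. Seven days post-infection, stimulated overnight with SAHA (1 µM), anti-CD3 (0.125 µg/ml) plus anti-CD28 (1 µg/ml), or TNF-α (1 ng/ml). d2EGFP-positive cells quantified by FACS. Three separate experiments, SEM.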

The test system of assay [9] is Human immunodeficiency virus 1. Description: Reactivation of HIV-1 latent proviruses in Th17 resting memory T cells after PRC2 KD infected with vesicular stomatitis virus G-pseudotyped HIV-1 at 100 nM by FACS analysis relative to control. It is filed as functional. The method, boiled down:
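Th17 cells were pretreated with 100 nM compound for 72 h, then infected with VSV-G-pseudotyped HIV-1 and cultured under low-cytokine conditions to force quiescence, with drug replenished every 72 h. On day 26 the drug was washed out and cells were induced with CD3/CD28 beads, IL-15 (50 ng/ml) or ConA (5 µg/ml). Nef and pSer175-CDK9 were read by FACS against DMSO-pretreated cells.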

Assay [10] relates to Human immunodeficiency virus 1. Description: Reactivation of HIV-1 latent proviruses in Th17 resting memory T cells by measuring pSer175 CDK9 level treated at 10 nM for 96 hrs by FACS analysis (reference value: 1.07%). In kind it is functional.
Assay [11] concerns Human immunodeficiency virus 1. Description: Reactivation of HIV-1 latent proviruses in Th17 resting memory T cells by measuring pSer175 CDK9 level treated at 100 nM for 96 hrs by FACS analysis (reference value: 1.07%). In kind it is functional.
For assay [12], the system named is Human immunodeficiency virus 1. Description: Reactivation of HIV-1 latent proviruses in Th17 resting memory T cells by measuring pSer175 CDK9 level treated at 1 uM for 96 hrs by FACS analysis (reference value: 1.07%). It is filed as functional. The method, boiled down: as §1
Assay [13] concerns Human immunodeficiency virus 1. Description: Reactivation of HIV-1 latent proviruses in Th17 resting memory T cells by measuring pSer175 CDK9 level treated at 10 nM for 96 hrs by FACS analysis (reference value: 0.76%). In kind it is functional.
Assay [14] concerns Human immunodeficiency virus 1. Description: Reactivation of HIV-1 latent proviruses in Th17 resting memory T cells by measuring pSer175 CDK9 level treated at 100 nM for 96 hrs by FACS analysis (reference value: 0.76%). It is filed as functional. The method in brief:
as §1

Assay [15] relates to Human immunodeficiency virus 1. Description: Reactivation of HIV-1 latent proviruses in Th17 resting memory T cells by measuring pSer175 CDK9 level treated at 1 uM for 96 hrs by FACS analysis (reference value: 0.76%). It is filed as functional. The method, boiled down: as §1

The source made the active and inactive calls. The rule behind the calls is not given here.

For the compound `COc1cc2c(NC3CCN(C(C)C)CC3)nc(C3CCCCC3)nc2cc1OCCCN1CCCC1`, the Activity in assay [1] is 35%; in [2] it was 22.84%; in [3], 22%; in assay [4], about 4%; in assay [5] it was 34.92%; in assay [6], 32.18%.
Turning to `O=C(CCCCCCC(=O)Nc1ccccc1)NO` [VORINOSTAT], the result in assay [7] was Active. Besides, the Activity in assay [8] was about 30%.
Take `CCCc1cc(C)[nH]c(=O)c1CNC(=O)c1cc(-c2ccnc(N3CCN(C)CC3)c2)cc2c1cnn2C(C)C`: the Activity in [1] is reported as 20%; in assay [3], 27%; in assay [9], 24.15%; in assay [10], 22.31%; in assay [4], about 8%; in [11] it was 24.13%. For the same compound, the Activity in [12] worked out at 29.11%.
Take `CCN(c1cc(-c2ccc(CN3CCOCC3)cc2)cc(C(=O)NCc2c(C)cc(C)[nH]c2=O)c1C)C1CCOCC1` [TAZEMETOSTAT]: the Activity in [13] was 16.28%; in [1], 20%; in assay [3], 40%; in assay [14], 29.17%; in assay [4], about 10%; in [15], 27.81%.

These data come from ChEMBL document CHEMBL5712893, “Multiple Histone Lysine Methyltransferases Are Required for the Establishment and Maintenance of HIV-1 Latency” (2017).
